Experimental data published in PubChem BioAssay AID809 (SRMLSC, 2007).
Activity calls are given as the source filed them.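 Rule for the calls: active = EC50 for reversing nicotinamide-shortened yeast lifespan at or below a set limit; inactive = EC50 above that limit.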

tested on: S. cerevisiae DeaD BB579, nicotinamide rescue growth, OD615 48 h; assay: BB579 yeast growth restoration under nicotinamide – S. cerevisiae, yeast lifespan extension project, dose response (AID 809)
Procedure, shortened: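 System: S. cerevisiae DeaD strain BB579 / Medium: Glucose-containing restrictive synthetic medium (CSMM-D), shifted from galactose / Schedule: 4 h pre-incubation, 48 h exposure at 30 °C / Technique: optical density at 615 nm (absorbance) / Read-out: culture growth as lifespan proxy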

Q: Which EC50 does the source give for `O=c1cc(O)c2c(=O)n(-c3ccccc3)c3c(c2o1)CCCCCC3` here?
A: > 10 µM (inactive)

Q: With `COc1ccc(/C=C/C(=O)C2C(=O)C=C(C)OC2=O)cc1O` (configuration not stated) as the compound, how does the EC50 read?
A: 7.47 µM

Q: How did the EC50 turn out when `O=C(N/N=C/c1ccc(F)cc1)c1c(O)c2ccccc2[nH]c1=O` was run?
A: 2.22 µM

Q: How did the EC50 turn out when `O=C(NCC1CCCO1)c1c(O)c2ccccc2[nH]c1=O` (configuration not stated) was run?
A: > 10 µM (inactive)

Q: For `CCOC(=O)c1cnc(-c2ccccc2)nc1Oc1ccc(Cl)cc1`, which EC50 is on record?
A: > 10 µM (inactive)

Q: `Fc1cccc2sc(Nc3nnc(-c4ccccc4)o3)nc12` was tested. Which EC50 did it give?
A: 3.02 µM

Q: Which EC50 does the source give for `O=S(=O)(ON(c1ccccc1)S(=O)(=O)c1ccccc1)c1ccccc1` here?
A: > 10 µM (inactive)

Q: With `CN(C)c1ccc(S(=O)(=O)c2ccc(Cl)cc2)cc1` as the compound, how does the EC50 read?
A: > 10 µM (inactive)

Q: For `COc1ccc(CNC(=O)C2CCN(c3nc(OC)nc(OC)n3)CC2)cc1`, which EC50 is on record?
A: > 10 µM (inactive)

Q: Which EC50 does the source give for `ClC(Cl)(c1nnnn1-c1ccccc1)c1nnnn1-c1ccccc1` here?
A: > 10 µM (inactive)

Q: With `CCSc1nnc(NC(=O)CSc2nc(C)cc(C)n2)s1` as the compound, how does the EC50 read?
A: > 10 µM (inactive)

Q: For `O=C(Nc1cccc(Cl)c1)c1ccc2c(=O)n3c(nc2c1)CCCCC3`, which EC50 is on record?
A: 6.59 µM

Q: For `CC(=O)Nc1nc(C)c(Oc2ccccc2)c(=O)[nH]1`, which EC50 is on record?
A: > 10 µM (inactive)

Q: `O=[N+]([O-])c1cc2oc3c(c2c(C=NCc2ccncc2)c1O)CCCC3` was tested. Which EC50 did it give?
A: 1.2 µM

Q: For `COc1cc(OC)cc(-c2nc3ccccc3c(=O)n2OC(=O)c2ccc(C)c(C)c2)c1`, which EC50 is on record?
A: 8.74 µM

Q: How did the EC50 turn out when `CCOC(=O)CCS(=O)(=O)c1nc(-c2ccccc2)cc(C(F)(F)F)n1` was run?
A: 1.13 µM

Q: How did the EC50 turn out when `COc1ccccc1C(=O)Oc1cc(N)n(S(=O)(=O)c2ccc(C)cc2)n1` was run?
A: > 10 µM (inactive)

Q: How did the EC50 turn out when `COC(=O)c1cc(OC)c(OC)cc1NC(=S)Nc1cccc(C(C)=O)c1` was run?
A: > 10 µM (inactive)

Q: Which EC50 does the source give for `CCCCSc1nc(O)c(C2OC(=O)c3c2ccc(OC)c3OC)c(=O)n1C` (configuration not stated) here?
A: 5.79 µM

Q: How did the EC50 turn out when `N#C/C(=C\c1ccccc1)C(=O)N(c1ccccn1)C1CCCCC1` was run?
A: 6.66 µM

Q: `Cc1ccnc(N=Cc2c(O)ccc3oc4c(c23)CCCC4)c1` was tested. Which EC50 did it give?
A: 8.47 µM

Q: Which EC50 does the source give for `CCOC(=O)c1nnn(-c2nonc2N)c1CN1CCc2ccccc2C1` here?
A: 9.77 µM

Q: How did the EC50 turn out when `Oc1ccc2ccccc2c1/C=N/c1nccs1` was run?
A: 6.59 µM

Q: Which EC50 does the source give for `CCOC(=O)C1C(=O)C(C(C)=O)C(=O)CC1CC(C)SCC` (configuration not stated) here?
A: 2.06 µM

Q: `CC1CCc2cc(F)cc3c(O)c(C(=O)NCc4ccco4)c(=O)n1c23` (configuration not stated) was tested. Which EC50 did it give?
A: > 10 µM (inactive)

Q: With `CCOc1ccc(/C=C2/C(=O)NC(=O)N(CCc3ccc(F)cc3)C2=O)cc1` as the compound, how does the EC50 read?
A: > 10 µM (inactive)

Q: `CCCCn1c(=O)c(C(=O)Nc2cnccn2)c(O)c2ccccc21` was tested. Which EC50 did it give?
A: 3.01 µM

Q: For `CC(C)Cn1c(=O)c(C(=O)Nc2cnccn2)c(O)c2ccccc21`, which EC50 is on record?
A: 9.1 µM

Q: For `COc1ccccc1-c1c(C)oc2cc(OC(=O)c3ccco3)ccc2c1=O`, which EC50 is on record?
A: > 10 µM (inactive)

Q: `CCOc1ccc(OCC(=O)c2c(O)c3ccccc3oc2=O)cc1` was tested. Which EC50 did it give?
A: 3.4 µM

Q: How did the EC50 turn out when `CCCCOC(=O)n1c(=O)oc2cc(S(=O)(=O)N3CCCCC3)ccc21` was run?
A: > 10 µM (inactive)

Q: With `CCc1nc(SCC(=O)c2ccc3c(c2)OCCO3)c2ccccc2n1` as the compound, how does the EC50 read?
A: > 10 µM (inactive)

Q: With `CCOC(=O)c1ccccc1N1C(=O)CSC1=S` as the compound, how does the EC50 read?
A: > 10 µM (inactive)

Q: How did the EC50 turn out when `O=S1(=O)C=C(Sc2nnc(-c3ccccc3)o2)c2ccccc21` was run?
A: 9.27 µM

Q: With `CN=C(SCc1cc2c(cc1Cl)OCO2)c1c(O)n(C)c(=O)n(C)c1=O` as the compound, how does the EC50 read?
A: 6.46 µM

Q: Which EC50 does the source give for `COc1cc(/C=C/C(=O)C2C(=O)C=C(C)OC2=O)cc(OC)c1O` (configuration not stated) here?
A: 6.69 µM

Q: For `Cc1[nH]nc2nc3c(c(OC(=O)c4ccccc4)c12)c(=O)n(C)c(=O)n3C`, which EC50 is on record?
A: 1.75 µM

Q: `CCOc1ccc(C2=NNC(c3cccs3)=Nc3ccc(OCC)cc32)cc1` was tested. Which EC50 did it give?
A: > 10 µM (inactive)

Q: Which EC50 does the source give for `CCOc1ccc(C(=O)C(CN2CCOCC2)c2ccccc2)cc1` (configuration not stated) here?
A: 7.92 µM

Q: Which EC50 does the source give for `N#Cc1cc(C(=O)c2cc(F)ccc2O)cn(-c2nccs2)c1=O` here?
A: > 10 µM (inactive)

Q: With `COc1ccc(OC)c(C2C(C(C)=O)=C(O)C(=O)N2Cc2cccnc2)c1` (configuration not stated) as the compound, how does the EC50 read?
A: > 10 µM (inactive)

Q: Which EC50 does the source give for `Cc1nc2c(=O)n(C)c(=O)n(C)c2nc1Cl` here?
A: 1.72 µM

Q: `CC(C)(C)C1CCc2[nH]nc(C(=O)O)c2C1` (configuration not stated) was tested. Which EC50 did it give?
A: 1.2 µM

Q: For `CC(C)Cc1nn2c(=O)cc(O)nc2s1`, which EC50 is on record?
A: 8.79 µM

Q: For `Cc1ccc(C(C2=C(O)CC(C)(C)CC2=O)C2C(=O)CC(C)(C)CC2=O)o1` (configuration not stated), which EC50 is on record?
A: 6.35 µM

Q: How did the EC50 turn out when `O=C(c1c[nH]c(C(=O)C(Cl)(Cl)Cl)c1)c1ccccc1Cl` was run?
A: 8.53 µM

Q: For `CCOC(=O)CN1C(=O)N[C@H](c2ccc(Br)cc2)C(C(C)=O)=C1C`, which EC50 is on record?
A: > 10 µM (inactive)

Q: How did the EC50 turn out when `CCC(C)OC(=O)C1C(c2ccccc2)C(C(=O)O)C1c1ccccc1` (configuration not stated) was run?
A: 8.26 µM

Q: How did the EC50 turn out when `O=C(NC(=S)NNC(=O)c1ccc(Cl)cc1Cl)c1cccnc1` was run?
A: 9.35 µM

Q: For `Cc1cc(C)c(S(=O)(=O)c2ccccc2)c(OC(=O)c2ccc(Cl)cc2Cl)n1`, which EC50 is on record?
A: 7.48 µM

Q: For `COC(=O)CCS(=O)(=O)c1nc(-c2ccccc2)cc(C(F)(F)F)n1`, which EC50 is on record?
A: 1.99 µM

Q: For `CCCC(=O)Nc1ccc(C(=O)NNC(=S)NC(=O)c2cccs2)cc1`, which EC50 is on record?
A: > 10 µM (inactive)

Q: `CCCC(=O)C1C(=O)CC(CC(C)SCC)CC1=O` (configuration not stated) was tested. Which EC50 did it give?
A: 2.33 µM

Q: For `COc1ccc(CNC(=O)c2c(O)c3cccc4c3n(c2=O)CCC4)cc1`, which EC50 is on record?
A: > 10 µM (inactive)

Q: How did the EC50 turn out when `O=C(CSc1nc2ccccc2o1)c1cc2ccccc2oc1=O` was run?
A: > 10 µM (inactive)

Q: With `C=CCn1c(-c2ccc(OC)cc2)csc1=Nc1c(C)n(C)n(-c2ccccc2)c1=O` as the compound, how does the EC50 read?
A: > 10 µM (inactive)

Q: `CC1(C)CC2c3cccc(C(=O)O)c3C(=O)N2c2c1ccc1ccccc21` (configuration not stated) was tested. Which EC50 did it give?
A: 2.84 µM

Q: Which EC50 does the source give for `Cc1ccc(N(C)C(=O)Oc2ccc(C(=O)c3ccc(Cl)cc3)cc2)cc1` here?
A: > 10 µM (inactive)

Q: With `O=c1cc(-c2c(F)c(F)c(F)c(F)c2F)oc2c(F)c(F)c(F)c(F)c12` as the compound, how does the EC50 read?
A: 5.65 µM

Q: For `c1ccc(-c2c(-c3ccccc3)n(Cc3ccco3)c3ncnc(NCCCn4ccnc4)c23)cc1`, which EC50 is on record?
A: 1.98 µM

Q: With `O=Cc1cccn1-c1sc2c(c1C(=O)O)CCCC2` as the compound, how does the EC50 read?
A: > 10 µM (inactive)

Q: With `O=C1c2ccccc2C(Nc2ccc3c(c2)OCCO3)N1c1ccccn1` (configuration not stated) as the compound, how does the EC50 read?
A: > 10 µM (inactive)

Q: `O=c1c2ccccc2nc(-c2cccc(Cl)c2)n1O` was tested. Which EC50 did it give?
A: < 0.078 µM

Q: Which EC50 does the source give for `COCCN(CCOC)S(=O)(=O)c1ccc(C(=O)Nc2sc3c(c2C(N)=O)CCCCC3)cc1` here?
A: > 10 µM (inactive)

Q: For `O=CN(/C=C1\Sc2ccccc2C1=O)Cc1ccccc1`, which EC50 is on record?
A: 5.73 µM

Q: For `O=C1Nc2ccccc2C12OCC1(CO2)COC2(OC1)C(=O)Nc1ccccc12` (configuration not stated), which EC50 is on record?
A: > 10 µM (inactive)

Q: How did the EC50 turn out when `O=C1CC(c2ccccc2)CC(O)=C1C=NCCN1CCN(C(=O)Cc2ccccc2)CC1` (configuration not stated) was run?
A: 6.72 µM

Q: `CCc1ccc2nc(N3C(=O)C(O)=C(C(=O)c4ccco4)C3c3cccs3)sc2c1` (configuration not stated) was tested. Which EC50 did it give?
A: 9.41 µM

Q: For `CC(C)c1noc2ncc(C(=O)c3cc(Cl)cc(Cl)c3O)cc12`, which EC50 is on record?
A: > 10 µM (inactive)

Q: `CCc1oc2ccccc2c1C(=O)CCN1CCCCC1` was tested. Which EC50 did it give?
A: 8.21 µM

Q: `Cc1ccc(N(C(=O)CS(=O)CC(=O)Nc2ccc(F)cc2)C(C(=O)NC2CCCCC2)c2ccco2)cc1` (configuration not stated) was tested. Which EC50 did it give?
A: > 10 µM (inactive)

Q: With `Cc1nc2ccccc2n1-c1ccccc1` as the compound, how does the EC50 read?
A: > 10 µM (inactive)

Q: Which EC50 does the source give for `CC(=O)Oc1c(C(=O)c2nnc(C)o2)c(=O)n(C)c2ccccc12` here?
A: > 10 µM (inactive)

Q: For `O=C1c2ccccc2NC(c2cnc3ccccc3n2)N1O` (configuration not stated), which EC50 is on record?
A: 1.42 µM

Q: How did the EC50 turn out when `CN(C)/C=C(/C(=O)c1ccc(Cl)cc1Cl)S(=O)(=O)c1ccc(Cl)cc1` was run?
A: 5.49 µM

Q: `COc1cc(/C=C/C(=O)c2c(O)cc(C)oc2=O)cc(OC)c1O` was tested. Which EC50 did it give?
A: > 10 µM (inactive)

Q: Which EC50 does the source give for `CN(C)/C=C(/C(=O)c1ccc(Cl)cc1Cl)S(=O)(=O)c1ccccc1` here?
A: 5.3 µM
